Assay results taken from ChEMBL document CHEMBL1629527, “In vitro antifungal activities of bis(alkylpyridinium)alkane compounds against pathogenic yeasts and molds” (Antimicrob Agents Chemother, 2010).

Columns and labels:
[1] = test system: Aspergillus terreus; assay: Antifungal activity against Aspergillus terreus 05-202844 after 24 to 72 hrs by broth microdilution method; format: functional
Method in brief: (§1)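 Broth microdilution MIC per CLSI M27-A3 (yeasts) or M38-A2 (molds). RPMI 1640 with L-glutamine, without bicarbonate, buffered to pH 7.0 with 0.165 M MOPS. Final test range for the compounds was 0.175–87.5 μM. Incubation at 35°C with visual reading at 24–72 h. MIC was the lowest concentration giving 100% inhibition versus the growth control (azoles 50% or 100%, by organism). Each isolate was run in duplicate in two independent experiments.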

[2] = Antifungal activity against Paecilomyces lilacinus 05-200601 after 24 to 72 hrs by broth microdilution method; format: functional; conditions: Purpureocillium lilacinum
Method in brief: (§2)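 Mold isolates subcultured on potato dextrose agar, then tested by CLSI M38-A2 broth microdilution in RPMI 1640 (L-glutamine, no bicarbonate) buffered to pH 7.0 with 0.165 M MOPS. Compounds were dissolved in water and tested at a final 0.175–87.5 μM. Plates were incubated at 35°C. MIC was read visually as the lowest concentration giving 100% inhibition versus the growth control. Each isolate was run in duplicate in two independent experiments.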

[3] = test system: Cryptococcus neoformans; assay: Antifungal activity against Cryptococcus neoformans ATCC 90112 after 48 to 72 hrs; format: functional
Method in brief: (§3)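 MFC: after the MIC read, 30-μl aliquots from each well without visible growth were plated onto Sabouraud dextrose agar and incubated at 35°C. Reading was at 48–72 h for yeasts and up to 7 days for molds. MFC was the lowest concentration with no colonies.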

[4] = test system: Cunninghamella bertholletiae; assay: Antifungal activity against Cunninghamella bertholletiae 99-12187 after 24 to 72 hrs by broth microdilution method; format: functional; method in brief: as §1
[5] = test system: Fusarium solani; assay: Antifungal activity against Fusarium solani 04-203102 after 48 to 72 hrs; format: functional
Method in brief: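 After the broth microdilution MIC read, suspension from every well without visible growth was plated onto Sabouraud dextrose agar and incubated at 35°C, up to 7 days for molds. MFC was taken as the lowest drug concentration with no colonies.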

[6] = test system: Nakaseomyces glabratus; assay: Antifungal activity against Candida glabrata 04-202345 after 24 to 72 hrs by broth microdilution method; format: functional; method in brief: as §1
[7] = test system: Cunninghamella bertholletiae; assay: Antifungal activity against Cunninghamella bertholletiae 99-12187 after 48 to 72 hrs; format: functional; conditions: in the assay text read “for up to 7 days” for “after 48 to 72 hrs”; method in brief: as §3
[8] = test system: Cryptococcus neoformans; assay: Antifungal activity against Cryptococcus neoformans 05-202523 after 24 to 72 hrs by broth microdilution method; format: functional; method in brief: as §1
[9] = test system: Aspergillus fumigatus; assay: Antifungal activity against Aspergillus fumigatus 05-203114 after 48 to 72 hrs; format: functional
Method in brief: (§4)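 CLSI M38-A2 broth microdilution for molds in RPMI 1640 with L-glutamine and no bicarbonate, buffered with 0.165 M MOPS to pH 7.0. Compounds were dissolved in water and tested at 0.175–87.5 μM final, 35°C, up to 7 days. MIC was read visually as 100% inhibition versus growth control. For MFC, clear wells were plated on SDA and the lowest concentration with no colonies taken. Each isolate was run in duplicate, two independent experiments.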

[10] = test system: Lichtheimia corymbifera; assay: Antifungal activity against Absidia corymbifera 04-200170 after 48 to 72 hrs; format: functional; method in brief: as §4
[11] = test system: Rhizopus arrhizus; assay: Antifungal activity against Rhizopus oryzae 05-203111 after 24 to 72 hrs by broth microdilution method; format: functional; method in brief: as §2
[12] = test system: Lichtheimia corymbifera; assay: Antifungal activity against Absidia corymbifera 04-200170 after 24 to 72 hrs by broth microdilution method; format: functional; method in brief: as §1
[13] = test system: Aspergillus flavus; assay: Antifungal activity against Aspergillus flavus ATCC 204304 after 24 to 72 hrs by broth microdilution method; format: functional; method in brief: as §1
[14] = test system: Lomentospora prolificans; assay: Antifungal activity against Scedosporium prolificans 05-203060 after 24 to 72 hrs by broth microdilution method; format: functional; method in brief: as §2
[15] = test system: Candida parapsilosis; assay: Antifungal activity against Candida parapsilosis 04-202398 after 48 to 72 hrs; format: functional; conditions: Lodderomyces parapsilosis
Method in brief: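 CLSI M27-A3 broth microdilution for yeasts in RPMI 1640 with L-glutamine and no bicarbonate, buffered with 0.165 M MOPS to pH 7.0. Compounds were dissolved in water and tested at 0.175–87.5 μM final, 35°C. MIC was read visually at 24–72 h as 100% inhibition versus growth control. For MFC, 30 μl from clear wells went onto SDA at 35°C for 48–72 h, reading the lowest concentration without colonies. Duplicates, two independent runs.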

[16] = test system: Exophiala spinifera; assay: Antifungal activity against Exophiala spinifera 03-200803 after 24 to 72 hrs by broth microdilution method; format: functional; method in brief: as §2
[17] = test system: Scedosporium apiospermum; assay: Antifungal activity against Scedosporium apiospermum 05-203100 after 24 to 72 hrs by broth microdilution method; format: functional; method in brief: as §2
[18] = test system: Aspergillus fumigatus; assay: Antifungal activity against Aspergillus fumigatus ATCC 204305 after 24 to 72 hrs by broth microdilution method; format: functional; method in brief: as §1
[19] = test system: Pichia kudriavzevii; assay: Antifungal activity against Candida krusei ATCC 6258 after 24 to 72 hrs by broth microdilution method; format: functional; method in brief: as §1
[20] = test system: Candida albicans; assay: Antifungal activity against Candida albicans ATCC 10231 after 24 to 72 hrs by broth microdilution method; format: functional; method in brief: as §1
[21] = test system: Candida tropicalis; assay: Antifungal activity against Candida tropicalis 04-202361 after 24 to 72 hrs by broth microdilution method; format: functional; method in brief: as §1
[22] = test system: Aspergillus flavus; assay: Antifungal activity against Aspergillus flavus ATCC 204304 after 48 to 72 hrs; format: functional; method in brief: as §3
[23] = test system: Pichia kudriavzevii; assay: Antifungal activity against Candida krusei 04-202328 after 24 to 72 hrs by broth microdilution method; format: functional; method in brief: as §1
[24] = test system: Candida albicans; assay: Antifungal activity against Candida albicans ATCC 90028 after 24 to 72 hrs by broth microdilution method; format: functional; method in brief: as §1
[25] = test system: Aspergillus fumigatus; assay: Antifungal activity against Aspergillus fumigatus 05-203114 after 24 to 72 hrs by broth microdilution method; format: functional; method in brief: as §1
[26] = test system: Candida parapsilosis; assay: Antifungal activity against Candida parapsilosis 04-202398 after 24 to 72 hrs by broth microdilution method; format: functional; conditions: Lodderomyces parapsilosis; method in brief: as §1
[27] = test system: Cryptococcus gattii species complex; assay: Antifungal activity against Cryptococcus gattii 05-200122 after 24 to 72 hrs by broth microdilution method; format: functional, Cryptococcus bacillisporus; method in brief: as §1
[28] = Antifungal activity against Exophiala jeanselmei 03-200268 after 24 to 72 hrs by broth microdilution method; format: functional; method in brief: as §1
[29] = test system: Fusarium solani; assay: Antifungal activity against Fusarium solani 04-203102 after 24 to 72 hrs by broth microdilution method; format: functional; method in brief: as §2
[30] = test system: Candida parapsilosis; assay: Antifungal activity against Candida parapsilosis ATCC 22019 after 24 to 72 hrs by broth microdilution method; format: functional; conditions: Lodderomyces parapsilosis; method in brief: as §1
[31] = test system: Cryptococcus neoformans; assay: Antifungal activity against Cryptococcus neoformans 05-202523 after 48 to 72 hrs; format: functional; method in brief: as §3
[32] = test system: Cryptococcus neoformans; assay: Antifungal activity against Cryptococcus neoformans ATCC 90112 after 24 to 72 hrs by broth microdilution method; format: functional; method in brief: as §1
[33] = test system: Aspergillus terreus; assay: Antifungal activity against Aspergillus terreus 05-202844 after 48 to 72 hrs; format: functional; method in brief: as §3
[34] = test system: Aspergillus fumigatus; assay: Antifungal activity against Aspergillus fumigatus ATCC 204305 after 48 to 72 hrs; format: functional; method in brief: as §4
[35] = test system: Aspergillus flavus; assay: Antifungal activity against Aspergillus flavus 05-203758 after 24 to 72 hrs by broth microdilution method; format: functional; method in brief: as §1

Molecule `CCCCC(CCCC)c1cc[n+](CCCCCCCCCCCC[n+]2ccc(C(CCCC)CCCC)c(C)c2)cc1C.[Cl-].[Cl-]` has an MIC [1] of 3.7 µg/mL, an MIC [2] of 59.7 µg/mL and an MFC [3] of 3.7 µg/mL. The MIC [4] was 14.9 µg/mL, the MFC [5] was 59.7 µg/mL and the MIC [6] was 1.86 µg/mL. The MFC [7] was 29.8 µg/mL, the MIC [8] was 3.7 µg/mL and the MFC [9] was 59.7 µg/mL. The MFC [10] was 59.7 µg/mL, the MIC [11] was 3.7 µg/mL and the MIC [12] was 29.8 µg/mL. For the same molecule, the MIC [13] was 14.9 µg/mL, the MIC [14] was 3.7 µg/mL and the MFC [15] was 29.8 µg/mL. For the same molecule, the MIC [16] was 1.86 µg/mL, the MIC [17] was 1.86 µg/mL and the MIC [18] was 14.9 µg/mL. It also gave an MIC [19] of 3.7 µg/mL, an MIC [20] of 1.86 µg/mL and an MIC [21] of 1.86 µg/mL. For the same molecule, the MFC [22] was 59.7 µg/mL, the MIC [23] was 3.7 µg/mL and the MIC [24] was 1.86 µg/mL. The MIC [25] was 14.9 µg/mL, the MIC [26] was 14.9 µg/mL and the MIC [27] was 1.86 µg/mL. For the same molecule, the MIC [28] was 3.7 µg/mL, the MIC [29] was 29.8 µg/mL and the MIC [30] was 1.86 µg/mL. It also gave an MFC [31] of 7.5 µg/mL, an MIC [32] of 1.86 µg/mL and an MFC [33] of 14.9 µg/mL. It also gave an MFC [34] of 29.8 µg/mL and an MIC [35] of 59.7 µg/mL.
